# From ChEMBL document CHEMBL2311371, “Effects of fluorines on nonsecosteroidal vitamin D receptor agonists” (2013)
# Key:
# [1] = biological target: T1, Vitamin D3 receptor (Homo sapiens) (UniProt P11473); assay: Agonist activity at VDR in human MG-63 cells assessed as transcriptional activation of osteopontin gene after 3 days by luciferase reporter gene assay relative to 1,25(OH)2D3; assay type: cell-based
# T1 sequence (whole entry): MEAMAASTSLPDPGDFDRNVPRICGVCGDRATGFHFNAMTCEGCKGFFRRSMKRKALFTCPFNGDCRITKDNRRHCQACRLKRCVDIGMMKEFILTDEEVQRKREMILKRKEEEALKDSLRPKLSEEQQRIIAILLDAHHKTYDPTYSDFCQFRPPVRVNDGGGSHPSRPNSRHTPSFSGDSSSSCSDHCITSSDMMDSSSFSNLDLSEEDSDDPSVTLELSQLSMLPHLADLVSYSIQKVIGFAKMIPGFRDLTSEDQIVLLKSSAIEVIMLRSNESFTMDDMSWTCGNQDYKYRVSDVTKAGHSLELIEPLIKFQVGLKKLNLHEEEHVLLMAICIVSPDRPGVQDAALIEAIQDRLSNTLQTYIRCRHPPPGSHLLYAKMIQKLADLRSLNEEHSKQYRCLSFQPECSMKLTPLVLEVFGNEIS
# Outline: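 MG-63 cells seeded 2×10^3/well, 24 h at 37 °C, 5% CO2. Cotransfected with VDRE-luciferase construct (three osteopontin-promoter VDRE repeats, 0.05 µg) plus pRL-SV40 (0.001 µg) by lipofection. Kept 8 h in MEM with 5% DCC-FBS, then dosed 10^-7 to 10^-11 mol/L (0.1% DMSO) for 3 days. Dual-luciferase readout on lysates. EC50 expressed as ratio to 1,25(OH)2D3 (set 100%).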
# [2] = biological target: T1, Vitamin D3 receptor (Homo sapiens); assay: Agonist activity at VDR in human MG-63 cells assessed as osteocalcin production compound incubated for 8 hrs measured after 4 days by EIA relative to 1,25(OH)2D3; assay type: cell-based
# Outline: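 MG-63 cells seeded 2×10^3/well in serum-free MEM, 24 h at 37 °C, 5% CO2; washed and switched to 5% DCC-FBS/MEM. Serial dilutions 10^-7 to 10^-11 mol/L (0.1% DMSO) applied 8 h, then medium replaced and culture continued 4 days. Gla-type osteocalcin in supernatant measured by EIA at 450 nm against standards. EC50 expressed as ratio to 1,25(OH)2D3 (set 100%).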
# HL-60 = assay: Induction of human HL60 cell differentiation after 4 days by WST-8 assay relative to 1.25-OH2 D3; assay type: functional
# Outline: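 HL-60 cells seeded 2×10^5 cells/mL in RPMI-1640 with 10% heat-inactivated FBS and antibiotics, 37 °C, 5% CO2. Cultured 4 days with 10^-10 to 10^-7 M compound. On the final day, PMA (final 100 ng/mL) plus WST-8 (final 20%) added for 90 min; absorbance change read at 450 nm. EC50 expressed as ratio to 1,25(OH)2D3 (set 100%).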
Activity [1],Activity [2],SMILES,Activity (HL-60)
91%,429%,CCC(CC)(c1ccc(CCC(O)(C(F)(F)F)C(F)(F)F)c(C)c1)c1ccc(OC[C@@H](O)CCC(=O)[O-])c(C)c1.[Na+],106%
592%,3750%,CCC(CC)(c1ccc(/C=C/C(O)(C(F)(F)F)C(F)(F)F)c(C)c1)c1ccc(OC[C@@H](O)CCC(=O)[O-])c(C)c1.[Na+],252%

# The remaining lines, values behind:
SMILES,Activity [1],Activity [2],Activity (HL-60)
CCC(CC)(c1ccc(OCC(O)CO)c(C)c1)c1ccc(OCC(O)C(C)(C)C)c(C)c1 (centres undefined) [LG-190178],–,185%,71%
CCC(CC)(c1ccc(C#CC(O)(C(F)(F)F)C(F)(F)F)c(C)c1)c1ccc(OC[C@@H](O)CCC(=O)[O-])c(C)c1.[Na+],30%,546%,227%
CCC(O)(/C=C/c1ccc(C(CC)(CC)c2ccc(OC[C@@H](O)CCC(=O)[O-])c(C)c2)cc1C)CC.[Na+],105%,447%,126%
